Laboratory results: ChEMBL document CHEMBL4513216, “Probing the Open Global Health Chemical Diversity Library for Multistage-Active Starting Points for Next-Generation Antimalarials” (ACS Infect Dis, 2020)

experiment: Toxicity liver stage against HepG2, at 10uM; type: cell-based; parameters: test concentration 10 uM, cell line HepG2-A16-CD81EGFP; details: human, HepG2-A16-CD81EGFP cells; read-out: INHIBITION
Summary of the method: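 Uninfected HepG2-A16-CD81EGFP cells, 3 × 10^3 per well, 1536-well, plated on prespotted compound at 10 μM final, parasite-free screening media added to match infected plates; puromycin 10 μM positive, DMSO 0.5% negative; run in parallel with 48 h PbLuc assay at 37 °C, 5% CO2; viability by CellTiter-Glo luminescence, normalized to controls.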

SMILES | cytotoxicity at 10 µM [%]
CC(C)c1nc(CN2CCN(C(C)c3nc(C4CC4)no3)CC2)no1 (centres undefined) | 6.54
CCN1CCCC1CN(CCN(C)C)S(=O)(=O)c1ccccc1C#N (centres undefined) | -8.58
COc1ccc(C)cc1CC(=O)NC(CC(=O)O)c1ccc(F)cc1 (centres undefined) | 7.66
CCCc1ccc(CN2CCC3(CCC(=O)N(CCO)C3)CC2)o1 | -6.29
Cc1noc(C)c1C(=O)N1CCC(c2cc3cnccc3[nH]2)CC1 | 7.07
CN(Cc1ccccc1F)C(=O)c1cc(Cl)c[nH]1 | -5.45
CN(C)C(=O)CN1CCc2ncnc(N(C)C)c2CC1 | -93.2
CCOc1ccc(CN(CCOC)C(=O)c2ccncc2Cl)cc1 | 5.82
CCN1CC(CN(C)Cc2nc(-c3ccc(F)cc3F)oc2C)CC1=O (centres undefined) | -6.64
CC(=O)c1ccc(C(=O)N2C[C@H]3CC[C@@H](C2)N(CC2CCC2)C3)s1 | -5.79
CC(=O)NCC1CCN(C(=O)c2c[nH]c3cc(Cl)ccc23)CC1 | 7.07
O=C(NCc1cncc2c1CCN(Cc1ccc(F)cc1)C2)C1CC1 | -3.26
Cc1nccc(N2CCCC(C)(C(=O)NC3CCCC3)C2)n1 (centres undefined) | -18.6
O=C(Cn1cnc2cc3c(cc21)OCCCO3)NCCc1ccccc1 | 7.57
OCCN1CCN(Cc2cn(-c3ccccc3)nn2)CC1 | 1.42
c1ccc(Cc2noc(-c3ccc(NCC4CCCCO4)nc3)n2)cc1 (centres undefined) | 3
CCCn1cc(NC(=O)c2cccc3cccnc23)ccc1=O | -4.73
COCCc1noc(CN2CCCCC2Cn2cccn2)n1 (centres undefined) | -1.3
CC(=O)N[C@@H]1CN(C2CCN(c3ccccc3F)CC2)C[C@H]1C(C)C | -14.5
COc1ccc(C(=O)Nc2ccccc2-c2ccc(=O)n(C)n2)cc1 | 2.11
Cc1cc(-c2nn(C)c(Cl)c2CN2Cc3ccccc3C(O)C2)no1 (centres undefined) | 4.1
COc1ccc(CNC(=O)NCCc2csc(C)n2)cn1 | -7.05

SMILES | cytotoxicity at 10 µM [%]
Cc1cc(CCC(N)=O)cc(C2CCCN2Cc2cnc(C)nc2)n1 (centres undefined) | -26.1
Nc1nc2c(c(NCc3ccc(C(=O)N4CCCC4)cc3)n1)CCCC2 | 21.1
COc1ccc(C)cc1-c1csc(N)c1C#N | -5.18
Cc1ccc(CN(CCCn2ccnc2)Cc2c[nH]cn2)s1 | -4.99
Cc1ccc(C2CSCCN2C(=O)NCc2cccnc2)cc1 (centres undefined) | 5.48
CCC(C)C(=O)N(CC(=O)OC)c1cccc(C)n1 (centres undefined) | -4.31
Cc1cc2c(N)nc(=O)n(CC(=O)Nc3ccccc3)c2s1 | 1.54
NC(=O)NC(=O)CCN1CCCC1c1nc(C2CCCCC2)co1 (centres undefined) | 5.33
Cc1cc(C)c2c(OCC(=O)NC(C)C)nn(C)c2n1 | -7.25
O=C(NC1CC1)C1=CC2(CCN(CCO)CC2)c2ccccc21 | 1.41
Cc1cc(C)n(C2CCN(c3ncnc4c3CCNCC4)C2)n1 (centres undefined) | 7.82
COc1ccc(CCNc2cc(-c3nc(C)no3)ccn2)cc1OC | 3.39
CCc1c(-c2ccccc2)nc2c(c(C)c(C)n2CCN(C)C)c1N | 17.7
CN(Cc1nnc(C2CC2)n1C)C1CCN(CCc2ccncc2)C1 (centres undefined) | -4.56
O[C@@H]1CN(CC2CC2)CC[C@H]1N1CCN(c2ccccc2F)CC1 | -50.3
O=C(c1ccc2c(c1)OCO2)N1CCCC(n2ccnc2)C1 (centres undefined) | -7.6
CC(C#N)CN(C)C(=O)CCNC(=O)C(C)(C)C (centres undefined) | 0.843
c1ccc(C[C@H]2CN(Cc3nccs3)CC[C@@H]2OCC2CC2)cc1 | -62.3
O=C1CC2(CCN(Cc3cccnc3)C2)CN1c1cncnc1 (centres undefined) | -65.7
CCc1ncc(C(=O)N2CC[C@H]3CC[C@@H](C2)N3C)cn1 | -7.09
COc1ccc(C(=O)C2CCCN(CCCn3cccn3)C2)c(OC)c1 (centres undefined) | -12.2
Cc1oc2c(c1C(=O)N1C[C@H](O)[C@]3(CCCO3)C1)CCCC2 | -0.4

SMILES | cytotoxicity at 10 µM [%]
Cc1ccc2c(c1)SCC(=O)N2CC(=O)N1CCCC1c1cc(C)no1 (centres undefined) | 8.32
CN(C)c1ncc(CNC(=O)Nc2ccc(C(F)(F)F)cc2)n1C | -49.9
CCc1noc(CCC(=O)N2CCC(c3ccn[nH]3)C2)n1 (centres undefined) | 6.03
c1cnc(N2CCC3(CCN(CC4CCOC4)CC3)CC2)nc1 (centres undefined) | -1.22
CCOC(=O)NC(C(=O)NCc1ccc(N2CCCCC2)nc1)C(C)C (centres undefined) | -6.09
NC(=O)COc1ccc(CNCc2cc(F)cc(F)c2)cc1 | -7.85
CC1(C)Oc2ccc(S(=O)(=O)NCCCn3ccnc3)cc2NC1=O | 14.5
CC(=O)N1CCc2[nH]c(=O)ccc2C1 | 0.351
CC(C)c1noc(OCc2cccc(C#N)c2)n1 | -43.6
CCc1cc(=O)n(CC(=O)N2CCC(C)CC2)c(-c2ccccc2)n1 | 10.8
CSc1ccc(NCc2csc(CS(C)(=O)=O)n2)cc1F | -9.99
COCCN1CCC(C(=O)c2cc(F)ccc2F)CC1 | -9.47
CCCNC(=O)Cn1cc(C#N)c(=O)c2cc(Br)ccc21 | -0.842
CNS(=O)(=O)Cc1cccc(CNC(=O)Nc2cn[nH]c2)c1 | -11.2
CC(C)c1noc(C2CCCN2S(=O)(=O)Cc2ccc(F)cc2)n1 (centres undefined) | 3.88
Cc1nn(C)cc1CN1CCc2c(nc(-c3ccccn3)[nH]c2=O)C1 | -32.1
Cc1nc(CNC(=O)CCN2CCN(c3ccccc3)CC2)oc1C | -4.04
CNC(=O)C(C)(C)N1CCC[C@H]1C(=O)NC1CC1 | 4.82
COc1cc(N2CCC3(CC2)CN(CCO)c2ccccc23)ncn1 | 19.7
COc1ccc(Cl)cc1NC(=O)CCNc1ccc(C#N)cn1 | 2.59
c1ccc(CN2C[C@@H]3OCCN(CC4CCCO4)[C@@H]3C2)nc1 (some centres undefined) | 0.616
CC(C)(C)C(=O)NCCCC(=O)NC(C)(C)c1ccc2c(c1)OCO2 | 12.1

SMILES | cytotoxicity at 10 µM [%]
Cc1cc(N2CCN(c3ccc(=O)[nH]n3)CC2)nc(-c2ccncc2)n1 | -5.19
CC(C)(C)C(=O)N1CCCC1c1nccnc1Cl (centres undefined) | 2.83
O=S1(=O)CCC(S(=O)(=O)c2cccc(S(=O)(=O)N3CCCCCC3)c2)C1 (centres undefined) | -7.39
COc1ccc2c(c1)C1(CCN(Cc3ccoc3)CC1)N(C)CC2 | -8.04
O=c1ccc2c(n1CC1CC1)CCC(NS(=O)(=O)C1CC1)C2 (centres undefined) | -63.9
CC(=O)N1CC[C@H]2CC(=O)N(CCc3c[nH]cn3)CC[C@H]2C1 | -2.77
CN1CC(=O)N(c2cccc(F)c2)CC12CCN(Cc1ccccn1)C2 (centres undefined) | 2.49
CSc1nc(C2CC2)nc(C)c1C(=O)NCc1ncc(C)o1 | -3.71
O=C1NCCCC12CCN(Cc1ccc(SC3CCCCC3)o1)C2 (centres undefined) | -3.33
CCOC(=O)C1CCN(C(=O)CN2CCCC2c2ccccc2C)CC1 (centres undefined) | 7.97
O=C(c1cc[nH]n1)N1CCc2onc(COc3cccnc3)c2C1 | -70.3
CCOc1ccc(S(=O)(=O)NCCCc2ccc(N(C)C)cc2)cc1C | 0.279
Cc1cc(-c2cc(-c3cc(CC(=O)O)cs3)nc(N)c2C#N)oc1C | -6.25
Cc1cccc(N2CCN(CCNC(=O)c3ccnn3C)CC2)c1 | 10.4
CCN(CC)c1nc2ccsc2c(=O)n1CCC(=O)NCc1cccs1 | -5.27
COc1ccc2c(c1)C(=O)NC1(CC2)CCN(Cc2ccccn2)C1 (centres undefined) | 4.51
CCc1nc2c(c(NC3CC3)n1)CCN(C(=O)N1CCN(C)CC1)CC2 | 0.445
c1ccc(COC[C@H]2CC[C@H]3[C@H](CCN3c3ncccn3)O2)nc1 | -78
CC(C)NC(=O)C[C@@H]1CCNC[C@@H]1Cc1cc(-c2ccccn2)on1 | -3.15
CNC(=O)[C@@H]1CCO[C@@H]2CCN(Cc3ccsc3)C[C@H]21 | -78.3
Cc1ccc(C(=O)N(CC(=O)O)CC(C)C)cc1F | -4.07
Cc1ccc(CN2CCC3(CCCN(Cc4ccc(F)c(F)c4)C3)C2)o1 (centres undefined) | 9.39

SMILES | cytotoxicity at 10 µM [%]
CN(C)CC1CN(c2ncnc3ccsc23)CCO1 (centres undefined) | 12
O=C(NCCCF)Nc1ccc2nc(N3CCOCC3)oc2c1 | 2.77
CN(C)C(=O)c1ccc2ccc(N3CCN(CC4CC4)CC3)n2c1 | 4.14
CCn1nc(C)cc1C(=O)OCCNC(=O)c1ccccc1 | 1.44
CSc1cccc(CN2CCC(CCC(=O)Nc3ccccc3)CC2)c1 | -2.48
CCc1nn(C)c(Cl)c1CN1C[C@@H](NC(=O)N(C)C)[C@H](C(C)C)C1 | 11.4
CNc1cc(C2CN(CC(=O)N(C)C)CCO2)nc(C)n1 (centres undefined) | -14.4
O=C(c1cccnc1Oc1ccccc1)N1CCCn2ncnc21 | -13.7
O=C(CCN1CCCN(c2nccs2)CC1)Nc1ccccc1 | 10.5
CS(=O)(=O)CCN(Cc1cccc(O)c1)C1CCC(O)CC1 (centres undefined) | 5.38
CCCSc1ncccc1C(=O)NCc1ccc(N(C)C)cc1 | 8.07
COc1ccc(-c2noc(C3CC(C(C)C)=NO3)n2)cc1 (centres undefined) | -6.64
COc1ccc(C(=O)N2CCC(Nc3ccc(C)nn3)CC2)cc1 | -8.51
COc1ccc(CN2CCC[C@@H]3CN(C(=O)c4ccco4)C[C@@H]32)cc1 | 1.44
O=C(c1csc(C2CC2)n1)N1CCCC1Cn1cccn1 (centres undefined) | -5.53
CN(CC(N)=O)CC(=O)N1CC=C(c2ccccc2)CC1 | -5.1
Cc1ccc(C(=O)N(Cc2ccc(F)cc2F)C2CC2)c(=O)[nH]1 | -2.01
Cc1nccn1CCC1CCCCN1C(=O)c1ccc2[nH]nnc2c1 (centres undefined) | 19.9
CN(C(=O)Cn1nc(-c2ccccc2Cl)ccc1=O)C1CCS(=O)(=O)C1 (centres undefined) | 1.96
COc1ccc(C(C(=O)O)N(C)Cc2ccon2)cc1Cl (centres undefined) | -5.02
Cc1cc(O)cc(C2CCCN2C(=O)c2ccn(C)n2)n1 (centres undefined) | -2.82
